Laboratory results reported in paper PMC3028369 (Diabetes, 2011).
Values after ≈ are worked out from the molar mass of the structure shown.

Assays:
mouse aortic ECs [1] = assay: Cyclic AMP accumulation in mouse aortic ECs; type: cell-based; settings: ECs from C57BL/6 mice
mouse aortic ECs [2] = assay: IL-6 and KC production in mouse aortic ECs; type: cell-based; settings: for effect on IL-6 production in ECs (ELISA): 16 h, 10 nmol/L CPA, 100 nmol/L CGS21680, 10 nmol/L Cl-IBMECA
Outline: (§1)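 Mouse aortic endothelial cells were exposed to the nonselective agonist NECA over a time course. IL-6 and KC were read out as mRNA by quantitative RT-PCR and as secreted protein.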

KKA^Y mice = assay: Hyperinsulinemic-euglycemic clamp in diabetic KKA^Y mice; type: in vivo, mouse; settings: 20 mg/kg oral gavage four times at 12-h intervals
Outline: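 Insulin-resistant KKAY mice received test compound at 20 mg/kg by oral gavage four times at 12-h intervals. A jugular catheter was placed under anaesthesia 4–5 days earlier. Plasma [3H]glucose was sampled before, during and at the end. HGP was taken basally and under clamp. N = 7; two-tailed Student t test.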

C57BL/6 mice = assay: High-fat diet-induced elevated fasting blood glucose; type: in vivo, mouse; settings: 10 mg/kg/day in high-fat diet for 10 weeks, 4-h fast
Outline: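 C57BL/6 mice ate a high-fat diet (55% of calories from fat) for 10 weeks, with or without test compound at 10 mg/kg/day. Blood glucose was measured after a 4-h fast, N = 5.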

[3] = Oral bioavailability in rats; type: in vivo, rat
Aqueous solubility = type: physicochemical
mouse aortic ECs [4] = assay: IL-6 mRNA induction in mouse aortic ECs; type: cell-based
Outline: as §1

[5] = tested on: C57BL/6J and adenosine receptor knockout mice; assay: NECA gavage before glucose tolerance test, fasting glucose and plasma IL-6; type: in vivo, mouse
Outline: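 Male 8-week C57BL/6J mice and congenic adenosine receptor knockouts (N = 5) received an oral bolus of vehicle or NECA (0.3 mg/kg) 35 min before an ip GTT (1.25 g/kg). Blood glucose was read by glucometer and AUC calculated. Fasting glucose was taken 35 min after gavage. Plasma IL-6 was measured 4 h after dosing.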

Structure (SMILES): Nc1nc2c(cnn2CCc2ccc(S(=O)(=O)F)cc2)c2nc(-c3ccco3)nn12 [FSPTP]
- effect on NECA-induced increase in cyclic AMP (mouse aortic ECs [1]; 1 μmol/L ATL-692, 100 nmol/L FSPTP): not affected

Structure (SMILES): OC[C@H]1O[C@@H](n2cnc3c(NC4CCCC4)ncnc32)[C@H](O)[C@@H]1O [CPA]
- effect on IL-6 production in ECs (ELISA) (mouse aortic ECs [2]): without effect

Structure (SMILES): CCCn1c(=O)n(C2CC2)c(=O)c2[nH]c(-c3ccc(N(CC)C(=O)c4cccnc4)nc3)nc21 [ATL-801]
- basal HGP rate (KKA^Y mice): markedly reduced
- clamp HGP rate (insulin-stimulated state) (KKA^Y mice): markedly reduced
- increase in hepatic insulin action (insulin-mediated percent suppression of basal HGP) (KKA^Y mice): 30%
- diet-induced elevated fasting blood glucose (C57BL/6 mice): significantly reduced
- oral bioavailability [3]: 73%
- aqueous solubility (Aqueous solubility): 30 µg/mL (≈ 65.3 µM)

Structure (SMILES): CNC(=O)[C@H]1O[C@@H](n2cnc3c(NCc4cccc(I)c4)nc(Cl)nc32)[C@H](O)[C@@H]1O [Cl-IB-MECA]
- effect on IL-6 production in ECs (ELISA) (mouse aortic ECs [2]): without effect

Structure (SMILES): CCCCCCOC(=O)[C@]1(O)C[C@@H]2O[C@@]1(C)n1c3ccccc3c3c4c(c5c6ccccc6n2c5c31)C(=O)NC4 [KT5720]
- inhibition of IL-6 mRNA induction by NECA (mouse aortic ECs [4]; ECs, inhibitor at 1 μmol/L): significantly inhibited

Structure (SMILES): CCNC(=O)[C@H]1O[C@@H](n2cnc3c(N)nc(NCCc4ccc(CCC(=O)O)cc4)nc32)[C@H](O)[C@@H]1O [CGS21680]
- effect on IL-6 production in ECs (ELISA) (mouse aortic ECs [2]): without effect

Structure (SMILES): CCNC(=O)[C@H]1O[C@@H](n2cnc3c(N)ncnc32)[C@H](O)[C@@H]1O [NECA, 5′-N-ethylcarboxamidoadensoine]
- plasma IL-6 ([5]; C57BL/6J mice, 4 h after administration): increase in plasma IL-6
- fasting glucose levels ([5]; C57BL/6 mice, 35 min after gavage): significantly increased
- glucose disposal during GTT ([5]; wild-type fasted mice, oral gavage 0.3 mg/kg 35 min before GTT): substantial delay in glucose disposal
- IL-6 production (protein) in ECs (mouse aortic ECs [2]; 1 μmol/L, time course): more sustained stimulation
- production of the murine IL-8 homolog KC in ECs (mouse aortic ECs [2]; 1 μmol/L, time course): stimulates the production
- EC50 (mouse aortic ECs [2]; read-out: EC50 to stimulate IL-6 production in ECs, ECs from C57BL/6 mice, 24 h): 140 nM
- IL-6 mRNA in ECs (mouse aortic ECs [4]; 1 μmol/L, time course): transient increase
- cyclic AMP in ECs (mouse aortic ECs [1]; agonist alone): rapid increase in cyclic AMP
